ChEMBL document CHEMBL4622928, “Discovery of 5-(4-methylpiperazin-1-yl)-2-nitroaniline derivatives as a new class of SIRT6 inhibitors” (Bioorg Med Chem Lett, 2020)

Columns and labels:
[1] = target: NAD-dependent protein deacylase sirtuin-6 (Homo sapiens, UniProt Q8N6T7); assay: Binding affinity to SIRT6 (unknown origin) by isothermal titration calorimetry
[2] = Toxicity in mouse assessed as effect on body weight; conditions: in vivo
Method in brief: (§1)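 Normal (non-diabetic) mice were dosed, and blood glucose and body weight were tracked over the study.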

[3] = Toxicity in mouse assessed as change in blood glucose level; method in brief: as §1
[4] = Toxicity in mouse model of type-2 diabetes mellitus assessed as effect on body weight at 7.5 to 30 mg/kg, ip; type: organism-based; conditions: in vivo
Method in brief: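 High-fat-diet-fed mice served as the type 2 diabetes model. Compound was given by intraperitoneal injection, and blood glucose and body weight were followed over time.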

[5] = target: T1, NAD-dependent protein deacetylase sirtuin-2 (Homo sapiens, UniProt Q8IXJ6); assay: Inhibition of SIRT2 (unknown origin)
T1 sequence (Q8IXJ6 whole entry): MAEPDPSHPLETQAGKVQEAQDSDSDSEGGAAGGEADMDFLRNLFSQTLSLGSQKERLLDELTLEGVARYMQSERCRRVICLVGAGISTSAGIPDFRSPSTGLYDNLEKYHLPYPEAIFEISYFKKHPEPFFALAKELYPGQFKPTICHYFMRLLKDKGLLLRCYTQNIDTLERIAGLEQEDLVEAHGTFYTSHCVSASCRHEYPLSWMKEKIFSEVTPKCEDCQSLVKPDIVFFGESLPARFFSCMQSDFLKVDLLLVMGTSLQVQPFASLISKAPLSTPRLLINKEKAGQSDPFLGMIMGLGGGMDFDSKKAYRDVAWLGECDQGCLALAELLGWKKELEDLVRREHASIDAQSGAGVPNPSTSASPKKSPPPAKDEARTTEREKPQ
Method in brief: (§2)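 Each deacetylase was run in a Fluor de Lys (FDL) fluorogenic deacetylation assay as a selectivity screen, with compound tested at concentrations up to 200 μM. IC50 was estimated from the dose-response.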

[6] = target: T2, NAD-dependent protein deacetylase sirtuin-3, mitochondrial (Homo sapiens, UniProt Q9NTG7); assay: Inhibition of SIRT3 (unknown origin); method in brief: as §2
T2 sequence (Q9NTG7 whole entry): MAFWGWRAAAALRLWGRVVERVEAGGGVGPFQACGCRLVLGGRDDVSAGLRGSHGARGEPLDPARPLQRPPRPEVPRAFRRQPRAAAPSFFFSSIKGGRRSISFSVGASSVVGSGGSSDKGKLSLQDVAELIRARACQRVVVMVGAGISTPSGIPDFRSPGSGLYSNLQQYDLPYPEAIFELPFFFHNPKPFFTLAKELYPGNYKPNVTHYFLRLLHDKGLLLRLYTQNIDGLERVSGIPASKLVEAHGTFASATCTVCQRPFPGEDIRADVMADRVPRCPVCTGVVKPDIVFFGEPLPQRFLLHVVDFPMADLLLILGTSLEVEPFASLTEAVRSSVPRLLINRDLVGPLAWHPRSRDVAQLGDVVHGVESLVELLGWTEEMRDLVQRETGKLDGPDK

[7] = target: Histone deacetylase 3 (Homo sapiens, UniProt O15379); assay: Inhibition of HDAC3 (unknown origin); method in brief: as §2
Sequence of Histone deacetylase 3 (O15379 whole entry): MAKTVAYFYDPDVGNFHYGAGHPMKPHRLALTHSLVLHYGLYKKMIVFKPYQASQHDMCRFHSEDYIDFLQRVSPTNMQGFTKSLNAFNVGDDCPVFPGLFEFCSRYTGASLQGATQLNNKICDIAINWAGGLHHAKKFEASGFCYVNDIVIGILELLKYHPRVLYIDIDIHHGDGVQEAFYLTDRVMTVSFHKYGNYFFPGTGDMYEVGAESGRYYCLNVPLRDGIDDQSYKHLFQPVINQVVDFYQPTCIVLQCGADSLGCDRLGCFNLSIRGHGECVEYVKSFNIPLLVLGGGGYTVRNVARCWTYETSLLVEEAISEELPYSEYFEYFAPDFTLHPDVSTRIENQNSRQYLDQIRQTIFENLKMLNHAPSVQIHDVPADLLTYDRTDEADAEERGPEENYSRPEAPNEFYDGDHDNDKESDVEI

[8] = target: T3, Histone deacetylase 8 (Homo sapiens, UniProt Q9BY41); assay: Inhibition of HDAC8 (unknown origin); method in brief: as §2
T3 sequence (Q9BY41 whole entry): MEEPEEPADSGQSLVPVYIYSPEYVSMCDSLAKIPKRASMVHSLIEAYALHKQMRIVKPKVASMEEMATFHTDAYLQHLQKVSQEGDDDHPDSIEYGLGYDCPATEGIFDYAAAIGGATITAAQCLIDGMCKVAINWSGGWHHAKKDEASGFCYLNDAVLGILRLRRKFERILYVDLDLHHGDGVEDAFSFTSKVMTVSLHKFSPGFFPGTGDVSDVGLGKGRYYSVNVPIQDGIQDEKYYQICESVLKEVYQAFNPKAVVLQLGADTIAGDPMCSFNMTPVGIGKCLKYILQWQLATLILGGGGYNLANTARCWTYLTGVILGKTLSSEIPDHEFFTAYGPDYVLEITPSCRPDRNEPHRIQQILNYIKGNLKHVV

[9] = target: T4, Histone deacetylase 11 (Homo sapiens, UniProt Q96DB2); assay: Inhibition of HDAC11 (unknown origin); method in brief: as §2
T4 sequence (Q96DB2 whole entry): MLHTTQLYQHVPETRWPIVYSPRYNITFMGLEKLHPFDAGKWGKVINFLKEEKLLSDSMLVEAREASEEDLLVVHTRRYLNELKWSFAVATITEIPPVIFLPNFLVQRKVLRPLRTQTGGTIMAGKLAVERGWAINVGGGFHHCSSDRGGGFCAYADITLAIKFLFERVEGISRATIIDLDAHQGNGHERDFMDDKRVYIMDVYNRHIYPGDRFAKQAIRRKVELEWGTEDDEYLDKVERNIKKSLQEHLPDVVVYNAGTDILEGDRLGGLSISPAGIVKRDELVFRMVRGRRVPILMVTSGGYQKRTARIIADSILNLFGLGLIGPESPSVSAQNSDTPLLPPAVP

[10] = system: BXPC-3; assay: Upregulation of GLUT1 expression in human BxPC3 cells measured after 72 hrs by Western blot analysis; type: functional, cell-based
Method in brief: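 BxPC-3 cells were exposed to 1.25, 2.5, 5 and 10 μM compound for 72 h. GLUT1 protein was then detected by western blot, with α-tubulin as loading control.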

Sequence of NAD-dependent protein deacylase sirtuin-6 (Q8N6T7 whole entry): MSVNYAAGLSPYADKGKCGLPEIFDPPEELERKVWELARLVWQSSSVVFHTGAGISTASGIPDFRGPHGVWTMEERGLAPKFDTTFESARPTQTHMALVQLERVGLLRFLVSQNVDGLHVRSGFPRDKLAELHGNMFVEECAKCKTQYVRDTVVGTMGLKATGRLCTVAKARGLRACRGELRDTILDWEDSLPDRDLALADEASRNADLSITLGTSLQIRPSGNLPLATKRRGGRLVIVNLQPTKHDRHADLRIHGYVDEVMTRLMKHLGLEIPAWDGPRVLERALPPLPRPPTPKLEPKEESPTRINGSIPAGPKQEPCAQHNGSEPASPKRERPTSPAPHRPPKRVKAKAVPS

CN1CCN(c2ccc([N+](=O)[O-])c(N)c2)CC1
Kd [1]: 10 µM | Activity [2]: Non-Toxic | Activity [3]: Non-Toxic | Activity [4]: Non-Toxic | IC50 [5]: > 200 µM | IC50 [6]: > 200 µM | IC50 [7]: > 200 µM | IC50 [8]: > 200 µM | IC50 [9]: > 200 µM | Activity [10]: Dose-dependent effect
